Test results published in PMC5989829 (Acta Pharmaceutica Sinica. B, 2017).
Where two headings read alike, the source gives them in different places. One block for each compound: values may come before it.

What was measured:
[1] = cited from earlier work; for Water solubility: must be dissolved in organic solvents such as DMSO
calf-thymus DNA (CT-DNA) [2] = settings: cited from earlier work
A549 necrotic cells = test: Nuclear extraction from necrotic A549 cells incubated with tracer; format: cell-based, human; settings: 50 μmol/L
calf-thymus DNA (CT-DNA) [3] = test: Competitive study with ethidium bromide on CT-DNA; format: binding
Procedure, shortened: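 CT-DNA prepared in 5 mmol/L Tris-HCl/50 mmol/L NaCl, pH 7.4, stirred at 4 °C for three days; concentration set by A260 (ε=6600 L/mol.cm). Test compound (stock 6.0×10−4 mol/L) titrated into 2.5 mL CT-DNA–ethidium bromide (CT-DNA 6.0×10−5 mol/L) to ratios 0 to 7/30. Fluorescence read at 25 °C, λex 530/λem 604 nm. Ksv from Stern–Volmer fit of I0/I versus compound concentration.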

calf-thymus DNA (CT-DNA) [4] = test: UV–vis spectroscopic study of interaction with CT-DNA; format: binding; settings: 25 °C, increasing CT-DNA
necrotic muscle = test: Self-blocking experiment in muscular necrosis model rats; format: in vivo, rat; settings: 24 h
A549 cells = test: Fluorescence microscopy of necrotic and viable A549 cells; format: cell-based, human; settings: 50 μmol/L, 30 min, co-staining with Hoechst 33342 and PI
[5] = test system: necrotic liver and necrotic muscle; test: Fluorescence microscopy of liver and muscle cryostat slices from model rats; format: in vivo, rat; settings: i.v. 2.0 mg/kg, 12 h to 8 days, λex=620 nm, λem=680 nm
[6] = human, even pregnant women and newborn babies, cited from earlier work
[7] = In vitro stability of the radiotracer in rat serum; format: in vitro ADME; settings: stored in rat serum at 37 °C, up to 8 days
Procedure, shortened: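 Radiolabelled test compound mixed with rat serum (1:9 volume ratio) and kept at 37 °C. Sampled at 0.5, 4 h, 1, 2, 3 and 8 day. Label integrity assessed by TLC.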

Pharmacokinetics = format: in vivo, rat; settings: normal rats, i.v. 14.8 MBq/kg in PBS, non-compartmental, mean±SD, n=6
Procedure, shortened: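 Six healthy rats dosed i.v. with radiolabelled test compound (14.8 MBq/kg) in PBS. 10 μL tail-slit blood samples drawn at 5, 10, 30 min and 1, 2, 4, 6, 8, 12, 24, 48 h. Samples γ-counted with decay and background correction and expressed as MBq per liter. Parameters derived by non-compartmental analysis; mean±SD.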

[8] = test system: necrotic liver and necrotic muscle; format: in vivo, rat
[9] = test system: necrotic liver and necrotic muscle; test: Autoradiography of necrotic/normal liver and partially necrotic muscle sections; format: in vivo, rat; settings: 24 h after intravenous injection
Procedure, shortened: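 Rats (male SD, 260–280 g) on 0.1% KI drinking water from 3 days before study. Liver necrosis: right-lobe hilum clamped 3 h, then reperfused; muscle necrosis induced with absolute ethanol. Labelled test compound (14.8 MBq/kg, 2.0 mg/kg) in PBS given i.v. via tail vein; sacrifice at 12, 24, 72 h, 8 day (n=5 each). Frozen 30 μm sections cut at −20 °C, 3 h phosphor-screen exposure, then H&E for co-localization.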

Water solubility = format: physicochemical; settings: can be dissolved in PBS or saline
[10] = γ counting, 24 h after i.v. 14.8 MBq/kg, model rats

Compound: ^131I-hypericin
Water solubility [1]: water-insoluble

Compound: Nc1ccc2c(c1)C(=O)c1ccccc1C2=O [2-aminoanthraquin]
Binding constant with CT-DNA (calf-thymus DNA (CT-DNA) [2]): 1.25×10^3 L/(mol/L)

Compound: Cc1cc(-c2ccc(/N=N/c3ccc4c(S(=O)(=O)O)cc(S(=O)(=O)O)c(N)c4c3O)c(C)c2)ccc1/N=N/c1ccc2c(S(=O)(=O)O)cc(S(=O)(=O)O)c(N)c2c1O [EB, Evans blue]
Uptake in necrotic cell nuclei (A549 necrotic cells; 15 min incubation): 82.3%
Uptake in necrotic cell nuclei (A549 necrotic cells; 2 h incubation): 79.2%
Ksv (Stern–Volmer quenching constant; binding constant with CT-DNA) (calf-thymus DNA (CT-DNA) [3]; CT-DNA-ethidium bromide displacement, 25 °C, λex=530 nm): 5.08×10^5 L/(mol/L)
Binding constant with CT-DNA relative to 2-aminoanthraquin (calf-thymus DNA (CT-DNA) [3]; EB versus 2-aminoanthraquin): 400 times
Change of UV–vis absorption bands on addition of CT-DNA (calf-thymus DNA (CT-DNA) [4]): significant hypochromism accompanied with a red shift
Radioactivity of ^131I-EB in necrotic muscle blocked (necrotic muscle; 10 mg/kg EB): about 65%
Cellular localisation (A549 cells): specifically located in the nuclei of necrotic cell
Retention in necrotic tissues by fluorescence microscopy [5]: Selective retention of EB in necrotic tissues up to 8 days
Adverse reactions in clinical use ([6]; ref 24, 25): without adverse reactions
Adverse reactions in clinical use ([6]; ref 41, 42): without any adverse reactions

Compound: Cc1cc(O)c2c(=O)c3c(O)cc(O)c4c5c(O)cc(O)c6c(=O)c7c(O)cc(C)c8c1c2c(c34)c(c78)c65 [Hyp, Hypericin]
Solubility [1]: nearly insoluble in water and most nonpolar solvents

In vitro stability (radiolabeling stability by TLC) [7]: over 90%
AUC0–t (Pharmacokinetics): 564.82±27.55 MBq/L ·h
AUC0–∞ (Pharmacokinetics): 737.28±62.32 MBq/L ·h
CLz (clearance) (Pharmacokinetics): 0.35 ± 0.067 mL/min/kg
Cmax (peak concentration) (Pharmacokinetics): 96.84±10.05 MBq/L
Tmax (peak time) (Pharmacokinetics): 4.98 ± 0 min
t1/2z (elimination half-life) (Pharmacokinetics): 24.40 ± 3.64 h
Water solubility (Water solubility): highly water-soluble
Compound: ^131I-evans blue [^131I-EB]
Time of highest uptake in necrotic liver and muscle ([8]; time points 12, 24, 72 h and 8 day): 24 h
Time of highest radioactivity in normal tissue ([8]; time points 12, 24, 72 h and 8 day, especially normal liver, spleen, kidney): 12 h
Ratio of uptake in necrotic muscle to normal muscle ([8]; γ counting, 8th day after i.v. 14.8 MBq/kg, model rats): 7.43 times
Radioactivity ratio of necrotic to viable (normal) liver [8, 10]: 3.41
Radioactivity ratio of necrotic to viable (normal) muscle [8, 10]: 11.82
Radioactivity ratio of necrotic to normal liver [9]: 4.26
Radioactivity ratio of necrotic to normal muscle [9]: 10.2
Uptake in necrotic cell nuclei (A549 necrotic cells; 15 min incubation): 82.3%
Uptake in necrotic cell nuclei (A549 necrotic cells; 2 h incubation): 79.2%
Uptake in necrotic muscle (necrotic muscle; coinjected with excessive cold EB (10 mg/kg), n=3, P<0.01): 0.47±0.07 %ID/g
Uptake in necrotic muscle (necrotic muscle; non-blocking group, n=3): 1.35±0.22 %ID/g

Compound: ^131I-sennidin A
Water solubility [1]: water-insoluble
